For experiment [1], the target named is T1, Amine oxidase [flavin-containing] A (Homo sapiens, UniProt P21397).
T1 sequence (P21397 whole entry): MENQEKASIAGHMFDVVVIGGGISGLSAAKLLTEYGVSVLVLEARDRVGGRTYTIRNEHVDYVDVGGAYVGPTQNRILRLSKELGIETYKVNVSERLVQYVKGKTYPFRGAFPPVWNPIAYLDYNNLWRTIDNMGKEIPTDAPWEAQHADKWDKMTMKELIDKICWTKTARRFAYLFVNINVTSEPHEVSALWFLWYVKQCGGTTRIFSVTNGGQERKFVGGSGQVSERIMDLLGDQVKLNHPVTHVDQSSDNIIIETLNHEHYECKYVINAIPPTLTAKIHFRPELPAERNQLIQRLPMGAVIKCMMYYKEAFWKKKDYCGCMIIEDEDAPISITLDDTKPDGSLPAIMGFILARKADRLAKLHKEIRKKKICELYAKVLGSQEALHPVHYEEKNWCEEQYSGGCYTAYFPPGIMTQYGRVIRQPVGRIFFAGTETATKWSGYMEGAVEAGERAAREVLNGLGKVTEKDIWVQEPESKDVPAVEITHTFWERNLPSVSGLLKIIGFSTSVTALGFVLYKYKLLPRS
In words: Reversible inhibition of human recombinant MAO-A expressed in baculovirus infected […] insect cells at 300 nM incubated for 1 hr followed by compound washout by centrifugation-ultrafiltration method. In a few lines: (§1)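 Recombinant hMAO-A (baculovirus-infected BTI insect cells) preincubated with a single inhibitor concentration in 0.05 M sodium phosphate, pH 7.4, 1 h at 37°C. One aliquot kept at 4°C unwashed. Remainder ultrafiltered (30 kDa membrane, 9000x g, 20 min, 4°C), resuspended and spun twice more. Activity by Amplex Red/HRP H2O2 fluorescence. Percent inhibition vs vehicle controls, with and without washing.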

The target of experiment [2] is T1, Amine oxidase [flavin-containing] A. In words: Reversible inhibition of human recombinant MAO-A expressed in baculovirus infected […] insect cells at 300 nM after 1 hr by centrifugation-ultrafiltration method. In a few lines: as §1

Consider 1 compound from ChEMBL document CHEMBL2434937, “Monoamine oxidase inhibitory activity of 3,5-biaryl-4,5-dihydro-1H-pyrazole-1-carboxylate derivatives” (Eur J Med Chem, 2013).

For `O=C(NCCN1CCOCC1)c1ccc(Cl)cc1` [MOCLOBEMIDE], the values for the inhibition at 0.3 µM in experiment [1] and in experiment [2] were 9.56% and 89%, respectively.
